In publication PMC6718200 (Bioorganic & medicinal chemistry, 2018):
pKd: −log10 of the molar value.

What was measured:
HT29 [1] = assay: Cell cycle analysis by flow cytometry; type: cell-based, human; settings: HT29, 0, 25, 50, 75 μM, 48 h
In short: (§1)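 Cells were cultured in 10% FBS at 37 °C and 5% CO2 (HT29 in McCoy's 5a, SW620 in high-glucose DMEM). At 80% confluence they were seeded into 6-well plates and exposed to the test compound at 0, 25, 50 or 75 μM for 48 h. Cells were washed in cold PBS and fixed in 70% ethanol at 4 °C for 24 h. They were stained with PI plus RNase A for 30 min at 37 °C in the dark, then analysed by flow cytometry. Three independent experiments.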

SW620 [2] = assay: BrdU assay; type: cell-based, human; settings: SW620, 0, 25, 50, 75 μM, 48 h
In short: (§2)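 Cells at 80% confluence were seeded at 20,000 per well and exposed to test compound at 0, 25, 50 and 75 μM for 48 h. They were pulsed with 10 μM BrdU for 2 h, fixed in paraformaldehyde, treated with 2 M HCl for 30 min, and blocked with 10% goat serum for 30 min at 37 °C. Staining used rat anti-BrdU (1:2000, overnight, 4 °C), then […] (1:2000, 120 min, RT), then DAPI at 300 nM. The % BrdU-positive cells was scored by fluorescence microscopy. Three independent experiments; mean ± SD.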

SW620 [3] = assay: Hoechst 33342 staining; type: cell-based, human; settings: SW620, 0, 25, 50, 75 μM, 48 h
In short: (§3)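 Chromatin-condensation assay. HT29 (McCoy's 5a) and SW620 (high-glucose DMEM), each with 10% FBS, were seeded into 24-well plates. They were treated with the test compound at 0, 25, 50 or 75 μM for 48 h, then fixed in 4% paraformaldehyde for 20 min and washed with PBS. Cells were stained with Hoechst 33342 for 15 min at 37 °C. Condensed-chromatin apoptotic cells were scored by fluorescence microscopy.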

HT29 [4] = assay: Apoptosis assessment, PI/annexin V-FITC flow cytometry; type: cell-based, human; settings: HT29, 0, 25, 50, 75 μM, 48 h
In short: (§4)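 Cells were grown in 10% FBS medium at 37 °C and 5% CO2: HT29 in McCoy's 5a, SW620 in high-glucose DMEM. They were treated with the test compound at 0, 25, 50 or 75 μM for 48 h. Attached and floating cells were pooled, washed twice in cold PBS and stained with annexin V-FITC/PI for 15 min at room temperature. The apoptotic fraction was read by flow cytometry. Three independent experiments, mean ± SD, two-tailed t-test.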

SW620 [5] = assay: Cell cycle analysis by flow cytometry; type: cell-based, human; settings: SW620, 0, 25, 50, 75 μM, 48 h
In short: as §1

SW620 [6] = assay: Western blotting analysis; type: cell-based, human; settings: SW620, 0, 25, 50, 75 μM, 48 h
In short: (§5)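 Cells were treated with test compound at 0, 25, 50 and 75 μM for 48 h and lysed in RIPA with protease and phosphatase inhibitors; protein was quantified by BCA. 50 µg lysate was run on 8–15% SDS-PAGE and transferred to PVDF. Blocking was 5% BSA/TBST for 2 h at RT; primary antibodies overnight at 4 °C; HRP secondary 1:10000 for 1 h. Detection by ECL, with tubulin as loading control and densitometry. Three independent experiments; mean ± SD.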

SW620 [7] = assay: Apoptosis assessment, PI/annexin V-FITC flow cytometry; type: cell-based, human; settings: SW620, 0, 25, 50, 75 μM, 48 h
In short: as §4

97-kinase panel = 97-kinase panel screen; type: binding; settings: read-out: Kd, all tested kinases
HT29 [8] = assay: Western blotting analysis; type: cell-based, human; settings: HT29, 0, 25, 50, 75 μM, 48 h
In short: as §5

SW620 [9] = assay: Colony formation assay; type: cell-based, human; settings: SW620, exposure for two weeks
FHC cell lines = assay: MTT assay, growth inhibition in immortalized colorectal cells; type: cell-based; settings: Homo sapiens, read-out: GI50 FHC
In short: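 MTT format: 3 × 10³ cells per well, 24 h pre-incubation, then test compound at 0–200 μM (final, from DMSO stocks) for 12, 24, 48 or 72 h. MTT at 0.5 mg/mL final for 4 h; formazan dissolved in DMSO; A570. GI50 was fitted from growth-inhibition curves, three independent experiments in sextuplicate.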

HT29 [10] = assay: Hoechst 33342 staining; type: cell-based, human; settings: HT29, 0, 25, 50, 75 μM, 48 h
In short: as §3

HT29 [11] = assay: Colony formation assay; type: cell-based, human; settings: HT29, exposure for two weeks
HT29 [12] = assay: BrdU assay; type: cell-based, human; settings: HT29, 0, 25, 50, 75 μM, 48 h
In short: as §2

With `CC(C)CN(C(=O)c1cccnc1)c1c2ccccc2c(=O)n2c1[nH]c1ccccc12` [Compound 7g] the “average G2/M proportion” value (HT29 [1]) was “increased in a concentration-dependent manner”, the “proliferation (BrdU immunofluorescence)” value (SW620 [2]) was “inhibited the proliferation” and the “number of apoptosis bodies” value (SW620 [3]) was “increased in a concentration-dependent manner”. For the same molecule, the “percentage of cells undergoing apoptosis” value (HT29 [4]) was “increased in a concentration-dependent manner”, the “average G2/M proportion” value (SW620 [5]) was “increased in a concentration-dependent manner” and the BCL-2 protein level (SW620 [6]) was “decreased”. The CDK1 level (SW620 [6]) was “decreased”, the MCL-1 protein level (SW620 [6]) was “decreased” and the PARP activation (SW620 [6]) was “significantly increased”. For the same molecule, the PTEN level (SW620 [6]) was “increase in a concentration-dependent manner”, the “cyclin B1 level” value (SW620 [6]) was “decreased” and the p21 level (SW620 [6]) was “increased”. The p53 level (SW620 [6]) was “increased”, the p-4E-BP1 level (SW620 [6]) was “decreased” and the p-AKT level (SW620 [6]) was “decreased”. For the same molecule, the p-mTOR level (SW620 [6]) was “decreased”, the “total expression levels of AKT, mTOR and 4E-BP1” value (SW620 [6]) was “hadn’t effect” and the “percentage of cells undergoing apoptosis” value (SW620 [7]) was “increased in a concentration-dependent manner”. The pKd (97-kinase panel) was < 5.30, the BCL-2 protein level (HT29 [8]) was “decreased” and the CDK1 level (HT29 [8]) was “decreased”. The MCL-1 protein level (HT29 [8]) was “decreased”, the PARP activation (HT29 [8]) was “significantly increased” and the PTEN level (HT29 [8]) was “increase in a concentration-dependent manner”. For the same molecule, the “cyclin B1 level” value (HT29 [8]) was “decreased”, the p21 level (HT29 [8]) was “increased” and the p53 level (HT29 [8]) was “increased”. For the same molecule, the p-4E-BP1 level (HT29 [8]) was “decreased”, the p-AKT level (HT29 [8]) was “decreased” and the p-mTOR level (HT29 [8]) was “decreased”. For the same molecule, the “total expression levels of AKT, mTOR and 4E-BP1” value (HT29 [8]) was “hadn’t effect”, the “colony size and numbers” value (SW620 [9]) was “dramatically reduced” and the GI50 (FHC cell lines) was > 200 µM. For the same molecule, the “number of apoptosis bodies” value (HT29 [10]) was “increased in a concentration-dependent manner”, the “colony size and numbers” value (HT29 [11]) was “dramatically reduced” and the “proliferation (BrdU immunofluorescence)” value (HT29 [12]) was “inhibited the proliferation”.
